According to the RNAGym collection of RNA variant scans (doi:10.1038/s41586-018-0170-7):

B1: tRNA (parent)
chain: GUUCCGUUGGCGUAAUGGUAACGCGUCUCCCUCCUAAGGAGAAGACUGCGGGUUCGAGUCCCGUACGGAACG

Variants of: B1
Test: yeast fitness, log relative to wild type (ln ratio); higher = fitter; tRNA-Arg(CCU), competitive growth, 37 C, 1 M NaCl
How it was run: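 Variants were counted by 125 bp paired-end Illumina sequencing after pools of a combinatorial tRNA-Arg(CCU) library, held on a HIS3 centromeric plasmid in BY4742 lacking the chromosomal gene, grew ~6.5 generations (~26.5 h) in SC-HIS 1M NaCl at 37 °C. Each genotype's fitness is the natural log of its generations relative to the wild type's. Generations were OD-scaled log2 output/input frequencies, inverse-variance weighted over replicates.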

Variant | yeast fitness (ln)
GGUCCUUUGGCGUAAUGGUAACGCGUCUCCCUCCUAAGGAGAAGAUUGCGGGUUCGAGUCCCGUACGGGUCG | -0.402
ACUCCAUUGGCGUAAUGGUAACGCGUUUCCCUCCUAAGGAGACGAUUGCGGGUUCGAGUCCCGUACGGAUUG | -0.153
AUUCCAUUGGCGUAAUGGUAACGCGUUUCCCUCCUAAGGAGACGACUGCGGGUUCGAGUCCCGUACGGGUUG | -0.684
GUUCCUUUGGCGUAAUGGUAACGCGUUUCCCUCCUAAGGAGACGAUUGCGGGUUCGAGUCCCGUAUGGGUCG | -0.416
GGUCCUUUGGCGUAAUGGUAACGCGUCUCCCUCCUAAGGAGACGACUGCGGGUUCGAGUCCCGUAUGGAUCG | -0.279
GGUCCGUUGGCGUAAUGGUAACGCGUCUCCCUCCUAAGGAGACGAUUGCGGGUUCGAGUCCCGUAAGGGUCG | -0.0871
AUUCCGUUGGCGUAAUGGUAACGCGUUUCCCUCCUAAGGAGAAGAUUGCGGGUUCGAGUCCCGUACGGAAUG | -0.0338
GGUCCGUUGGCGUAAUGGUAACGCGUCUCCCUCCUAAGGAGAAGACUGCGGGUUCGAGUCCCGUAUGGAUCG | -0.00968
AGUCCGUUGGCGUAAUGGUAACGCGUCUCCCUCCUAAGGAGACGACUGCGGGUUCGAGUCCCGUACGGGUCG | -0.159
GUUCCUUUGGCGUAAUGGUAACGCGUUUCCCUCCUAAGGAGACGACUGCGGGUUCGAGUCCCGUAAGGAGUG | -0.217
GUUCCUUUGGCGUAAUGGUAACGCGUCUCCCUCCUAAGGAGAAGAUUGCGGGUUCGAGUCCCGUAUGGGGCG | -0.275
GUUCCUUUGGCGUAAUGGUAACGCGUCUCCCUCCUAAGGAGACGAUUGCGGGUUCGAGUCCCGUAAGGGUCG | -0.113
ACUCCGUUGGCGUAAUGGUAACGCGUUUCCCUCCUAAGGAGAAGACUGCGGGUUCGAGUCCCGUACGGGGUG | -0.0512
GGUCCAUUGGCGUAAUGGUAACGCGUUUCCCUCCUAAGGAGAAGAUUGCGGGUUCGAGUCCCGUAAGGAUUG | -0.167
GGUCCGUUGGCGUAAUGGUAACGCGUUUCCCUCCUAAGGAGAAGACUGCGGGUUCGAGUCCCGUAUGGAACG | -0.0998
GGUCCGUUGGCGUAAUGGUAACGCGUCUCCCUCCUAAGGAGACGAUUGCGGGUUCGAGUCCCGUAUGGAGUG | -0.156
GCUCCUUUGGCGUAAUGGUAACGCGUCUCCCUCCUAAGGAGACGAUUGCGGGUUCGAGUCCCGUAAGGGUCG | -0.162
GCUCCUUUGGCGUAAUGGUAACGCGUCUCCCUCCUAAGGAGAAGAUUGCGGGUUCGAGUCCCGUAAGGAGUG | -0.0101
GUUCCGUUGGCGUAAUGGUAACGCGUCUCCCUCCUAAGGAGAAGACUGCGGGUUCGAGUCCCGUACGGGGUG | -0.222
AGUCCUUUGGCGUAAUGGUAACGCGUCUCCCUCCUAAGGAGAAGAUUGCGGGUUCGAGUCCCGUACGGAUUG | -0.511
GUUCCGUUGGCGUAAUGGUAACGCGUUUCCCUCCUAAGGAGAAGAUUGCGGGUUCGAGUCCCGUAUGGAGCG | -0.315
GGUCCUUUGGCGUAAUGGUAACGCGUUUCCCUCCUAAGGAGACGACUGCGGGUUCGAGUCCCGUACGGGGUG | -0.35
AUUCCUUUGGCGUAAUGGUAACGCGUCUCCCUCCUAAGGAGAAGAUUGCGGGUUCGAGUCCCGUAUGGAAUG | -0.057
GCUCCGUUGGCGUAAUGGUAACGCGUCUCCCUCCUAAGGAGAAGACUGCGGGUUCGAGUCCCGUAAGGGGUG | -0.105
AGUCCUUUGGCGUAAUGGUAACGCGUCUCCCUCCUAAGGAGAAGACUGCGGGUUCGAGUCCCGUAUGGAGUG | -0.264

Variant | yeast fitness (ln)
GCUCCGUUGGCGUAAUGGUAACGCGUCUCCCUCCUAAGGAGAAGACUGCGGGUUCGAGUCCCGUACGGGACG | -0.0379
GGUCCUUUGGCGUAAUGGUAACGCGUCUCCCUCCUAAGGAGACGAUUGCGGGUUCGAGUCCCGUACGGGUUG | -0.426
AUUCCUUUGGCGUAAUGGUAACGCGUCUCCCUCCUAAGGAGACGAUUGCGGGUUCGAGUCCCGUAAGGGGCG | -0.258
GUUCCAUUGGCGUAAUGGUAACGCGUUUCCCUCCUAAGGAGAAGACUGCGGGUUCGAGUCCCGUACGGAGUG | -0.291
AUUCCUUUGGCGUAAUGGUAACGCGUUUCCCUCCUAAGGAGACGAUUGCGGGUUCGAGUCCCGUAAGGAGUG | -0.377
AUUCCUUUGGCGUAAUGGUAACGCGUCUCCCUCCUAAGGAGAAGAUUGCGGGUUCGAGUCCCGUAAGGAUCG | -0.0534
GCUCCGUUGGCGUAAUGGUAACGCGUCUCCCUCCUAAGGAGAAGAUUGCGGGUUCGAGUCCCGUAUGGAGCG | 0.0022
GUUCCUUUGGCGUAAUGGUAACGCGUCUCCCUCCUAAGGAGAAGACUGCGGGUUCGAGUCCCGUAAGGGGUG | -0.402
AUUCCGUUGGCGUAAUGGUAACGCGUCUCCCUCCUAAGGAGACGACUGCGGGUUCGAGUCCCGUAUGGAUUG | -0.25
AUUCCUUUGGCGUAAUGGUAACGCGUCUCCCUCCUAAGGAGACGAUUGCGGGUUCGAGUCCCGUACGGGUCG | -0.272
AGUCCGUUGGCGUAAUGGUAACGCGUUUCCCUCCUAAGGAGAAGAUUGCGGGUUCGAGUCCCGUAAGGGUCG | -0.191
GGUCCGUUGGCGUAAUGGUAACGCGUCUCCCUCCUAAGGAGAAGAUUGCGGGUUCGAGUCCCGUACGGGUUG | -0.191
GGUCCGUUGGCGUAAUGGUAACGCGUCUCCCUCCUAAGGAGACGAUUGCGGGUUCGAGUCCCGUACGGGGUG | -0.12
GUUCCGUUGGCGUAAUGGUAACGCGUUUCCCUCCUAAGGAGACGAUUGCGGGUUCGAGUCCCGUAUGGGUUG | -0.391
GUUCCUUUGGCGUAAUGGUAACGCGUUUCCCUCCUAAGGAGAAGACUGCGGGUUCGAGUCCCGUAUGGAGCG | -0.288
GCUCCAUUGGCGUAAUGGUAACGCGUUUCCCUCCUAAGGAGACGACUGCGGGUUCGAGUCCCGUAUGGGGCG | -0.0511
AUUCCAUUGGCGUAAUGGUAACGCGUCUCCCUCCUAAGGAGAAGACUGCGGGUUCGAGUCCCGUAUGGGGCG | -0.235
GUUCCGUUGGCGUAAUGGUAACGCGUUUCCCUCCUAAGGAGACGAUUGCGGGUUCGAGUCCCGUAAGGGGUG | -0.122
AGUCCGUUGGCGUAAUGGUAACGCGUUUCCCUCCUAAGGAGAAGAUUGCGGGUUCGAGUCCCGUAUGGAACG | -0.185
GCUCCGUUGGCGUAAUGGUAACGCGUCUCCCUCCUAAGGAGAAGAUUGCGGGUUCGAGUCCCGUAUGGAUUG | -0.155
AGUCCGUUGGCGUAAUGGUAACGCGUCUCCCUCCUAAGGAGAAGAUUGCGGGUUCGAGUCCCGUAAGGGGUG | -0.173
AUUCCUUUGGCGUAAUGGUAACGCGUCUCCCUCCUAAGGAGACGAUUGCGGGUUCGAGUCCCGUAUGGGUCG | -0.305
GUUCCGUUGGCGUAAUGGUAACGCGUUUCCCUCCUAAGGAGAAGACUGCGGGUUCGAGUCCCGUAAGGAACG | -0.0595
AUUCCUUUGGCGUAAUGGUAACGCGUUUCCCUCCUAAGGAGAAGACUGCGGGUUCGAGUCCCGUACGGAUUG | -0.335
GUUCCAUUGGCGUAAUGGUAACGCGUCUCCCUCCUAAGGAGACGAUUGCGGGUUCGAGUCCCGUAUGGAACG | -0.00855

Variant | yeast fitness (ln)
GUUCCUUUGGCGUAAUGGUAACGCGUCUCCCUCCUAAGGAGACGACUGCGGGUUCGAGUCCCGUAAGGGUCG | -0.215
GGUCCGUUGGCGUAAUGGUAACGCGUCUCCCUCCUAAGGAGACGAUUGCGGGUUCGAGUCCCGUAUGGAACG | -0.14
GUUCCUUUGGCGUAAUGGUAACGCGUCUCCCUCCUAAGGAGACGACUGCGGGUUCGAGUCCCGUAAGGAUUG | -0.29
AGUCCUUUGGCGUAAUGGUAACGCGUCUCCCUCCUAAGGAGAAGAUUGCGGGUUCGAGUCCCGUAAGGGUCG | -0.0992
GCUCCGUUGGCGUAAUGGUAACGCGUUUCCCUCCUAAGGAGAAGACUGCGGGUUCGAGUCCCGUAAGGGGUG | -0.142
GCUCCGUUGGCGUAAUGGUAACGCGUUUCCCUCCUAAGGAGAAGAUUGCGGGUUCGAGUCCCGUAAGGAGCG | -0.137
ACUCCAUUGGCGUAAUGGUAACGCGUCUCCCUCCUAAGGAGACGACUGCGGGUUCGAGUCCCGUAUGGAGUG | -0.00743
GGUCCGUUGGCGUAAUGGUAACGCGUUUCCCUCCUAAGGAGAAGACUGCGGGUUCGAGUCCCGUACGGGGUG | -0.178
GUUCCGUUGGCGUAAUGGUAACGCGUUUCCCUCCUAAGGAGAAGACUGCGGGUUCGAGUCCCGUAUGGGACG | -0.241
AGUCCUUUGGCGUAAUGGUAACGCGUUUCCCUCCUAAGGAGACGAUUGCGGGUUCGAGUCCCGUAUGGAACG | -0.434
ACUCCGUUGGCGUAAUGGUAACGCGUCUCCCUCCUAAGGAGAAGAUUGCGGGUUCGAGUCCCGUACGGGUUG | -0.257
AGUCCUUUGGCGUAAUGGUAACGCGUUUCCCUCCUAAGGAGAAGAUUGCGGGUUCGAGUCCCGUAAGGGUUG | -0.513
AUUCCUUUGGCGUAAUGGUAACGCGUUUCCCUCCUAAGGAGAAGAUUGCGGGUUCGAGUCCCGUAUGGAGUG | -0.302
AUUCCUUUGGCGUAAUGGUAACGCGUUUCCCUCCUAAGGAGAAGAUUGCGGGUUCGAGUCCCGUAUGGAACG | -0.313
GGUCCUUUGGCGUAAUGGUAACGCGUUUCCCUCCUAAGGAGAAGACUGCGGGUUCGAGUCCCGUAAGGGGCG | -0.145
GUUCCGUUGGCGUAAUGGUAACGCGUCUCCCUCCUAAGGAGACGACUGCGGGUUCGAGUCCCGUACGGGAUG | -0.138
GGUCCAUUGGCGUAAUGGUAACGCGUUUCCCUCCUAAGGAGACGAUUGCGGGUUCGAGUCCCGUAUGGGUCG | -0.292
GCUCCAUUGGCGUAAUGGUAACGCGUCUCCCUCCUAAGGAGAAGAUUGCGGGUUCGAGUCCCGUACGGGUCG | -0.084
AGUCCUUUGGCGUAAUGGUAACGCGUUUCCCUCCUAAGGAGACGAUUGCGGGUUCGAGUCCCGUAUGGAGUG | -0.466
AUUCCGUUGGCGUAAUGGUAACGCGUUUCCCUCCUAAGGAGACGAUUGCGGGUUCGAGUCCCGUACGGGUUG | -0.366
AUUCCAUUGGCGUAAUGGUAACGCGUUUCCCUCCUAAGGAGACGACUGCGGGUUCGAGUCCCGUACGGAGUG | -0.351
GCUCCGUUGGCGUAAUGGUAACGCGUCUCCCUCCUAAGGAGACGAUUGCGGGUUCGAGUCCCGUACGGAAUG | -0.193
AUUCCGUUGGCGUAAUGGUAACGCGUCUCCCUCCUAAGGAGACGACUGCGGGUUCGAGUCCCGUACGGAGCG | -0.159
GCUCCGUUGGCGUAAUGGUAACGCGUUUCCCUCCUAAGGAGACGAUUGCGGGUUCGAGUCCCGUACGGAUCG | -0.14
GCUCCAUUGGCGUAAUGGUAACGCGUUUCCCUCCUAAGGAGAAGAUUGCGGGUUCGAGUCCCGUAUGGGUUG | -0.289
